An excerpt weighted towards active compounds, which were near 1.8% of everything screened.
DNMT1 block – human DNMT1 methyltransferase inhibitors, primary screen, biochemical, molecular beacon, fluorescence, HinP1I cleavage, uHTS; 360,000 compounds, 0.83% hits; DNA (cytosine-5)-methyltransferase 1 (Homo sapiens), P26358; AID 588458, 2011; inhibition (reported as % activation of signal), % at 10 µM; in the data active means inhibition above about 50%
SUMO1-SIM PPI – modulators of SUMO1 protein-protein interactions, primary screen, biochemical, uHTS; Small ubiquitin-related modifier 1 (Homo sapiens), P63165; SUMO1 binding to a labelled peptide, TR-FRET, 1 h; inhibition, % at 20 µM; 360,000 compounds, 0.33% hits; AID 602429, 2012; in the data active means inhibition above about 37%
HKDC1 inh – HKDC1 hexokinase inhibitors, primary screen, biochemical, fluorescence, uHTS. recombinant HKDC1, G6PDH/diaphorase resazurin coupled fluorescence. inhibition, % at 20 µM. 340,000 compounds, 0.16% hits. AID 493160, 2011;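 active means inhibition above about 35% when tested at 20 µM, limit read from the data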
Target sequence (Q2TB90 whole entry, looked up): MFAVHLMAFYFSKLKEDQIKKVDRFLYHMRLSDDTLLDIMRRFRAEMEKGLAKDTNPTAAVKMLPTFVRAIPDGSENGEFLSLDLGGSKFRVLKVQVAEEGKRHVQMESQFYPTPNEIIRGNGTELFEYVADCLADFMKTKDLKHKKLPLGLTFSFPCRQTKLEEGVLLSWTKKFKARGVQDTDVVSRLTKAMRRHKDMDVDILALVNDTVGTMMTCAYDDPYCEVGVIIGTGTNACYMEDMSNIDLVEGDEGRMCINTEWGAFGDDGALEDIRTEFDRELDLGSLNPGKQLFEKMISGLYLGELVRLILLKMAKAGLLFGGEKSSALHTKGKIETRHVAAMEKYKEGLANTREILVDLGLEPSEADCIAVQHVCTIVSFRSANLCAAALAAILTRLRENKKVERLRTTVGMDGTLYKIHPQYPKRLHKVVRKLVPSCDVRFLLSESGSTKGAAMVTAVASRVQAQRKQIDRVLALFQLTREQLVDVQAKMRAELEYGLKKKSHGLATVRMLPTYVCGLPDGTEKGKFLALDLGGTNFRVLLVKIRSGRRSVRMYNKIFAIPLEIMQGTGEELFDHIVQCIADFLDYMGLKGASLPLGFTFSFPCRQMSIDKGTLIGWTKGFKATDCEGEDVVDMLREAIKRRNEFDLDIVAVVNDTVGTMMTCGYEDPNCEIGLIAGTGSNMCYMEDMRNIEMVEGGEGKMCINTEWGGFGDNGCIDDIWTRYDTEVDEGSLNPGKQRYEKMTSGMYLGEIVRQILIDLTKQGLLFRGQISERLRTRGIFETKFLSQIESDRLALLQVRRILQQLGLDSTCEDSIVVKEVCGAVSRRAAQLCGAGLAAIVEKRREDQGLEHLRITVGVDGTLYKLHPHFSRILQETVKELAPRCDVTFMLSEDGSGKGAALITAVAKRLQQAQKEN
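Assay system: in-house recombinant HK5 (HKDC1) enzyme. Input: HKDC1 at 5 µg/mL. Medium: Tris pH 8.0 buffer with MgCl2, Tween-20, BSA, BME. Dosing: single 20 µM dose. Schedule: 90 min reaction incubation at room temperature, dark. Signal: resazurin-to-resorufin fluorescence via G6PDH and diaphorase coupling, 525/613 nm. Controls: DMSO-enzyme wells negative, buffer-substituted wells positive.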
STEP block – STEP phosphatase inhibitors, primary screen, biochemical, fluorescence intensity, uHTS; 360,000 compounds, 0.25% hits; inhibition, % at 20 µM; recombinant STEP, OMFP fluorogenic substrate; AID 588621, 2011;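 active means inhibition at 20 µM, scaled per plate between control wells, above about 37%, limit read from the data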
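Measure: Control-normalized % inhibition with plate pattern correction | Test system: STEP phosphatase, cell-free reaction | Medium: pH 6.0 Bis-Tris with DTT and Tween 20 | Technique: Fluorescence, 480/540 nm | Times: Reaction 20 min, ambient temperature | Doses: Single compound dose of 20 µM, 1% DMSO final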
Scp-1 inhibitor – Scp-1 phosphatase inhibitors, primary screen, biochemical, colorimetric, uHTS. Carboxy-terminal domain RNA polymerase II polypeptide A small phosphatase 1 (Homo …. Recombinant Scp1, phosphopeptide, malachite green phosphate absorbance. inhibition, % at 20 µM. 340,000 compounds, 0.88% hits;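 active means inhibition above about 50% at 20 µM, limit read from the data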
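Material: truncated SCP-1 phosphatase (76-261aa) / Buffer or medium: 50 mM Tris acetate pH 5.5, 0.005% Tween-20, 10 mM MgCl2 / Compound dosing: one concentration, 20 µM, with 1.0% DMSO / Incubation: 45 min room-temperature reaction, 5 min colour, 30 min stabiliser / Detection: colorimetric free-phosphate detection, absorbance 630 nm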
LMPTP block – LMPTP phosphatase inhibitors, primary screen, biochemical, fluorescence intensity, uHTS. AID 651560, 2012. Low molecular weight phosphotyrosine protein phosphatase (Homo sapiens), P24666. inhibition, % at 20 µM. 360,000 compounds, 0.22% hits. recombinant LMPTP-A, OMFP fluorogenic substrate;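 active means compounds that cut the enzyme signal by at least half of the control window in the single-dose screen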
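material = LMPTP-A | quantity = 0.625 nM enzyme | reagent = OMFP substrate, 400 µM final | buffer or medium = Bis-Tris pH 6.0, DTT, detergent | detection = endpoint fluorescence intensity from OMFP dephosphorylation | dosing = single 20 µM dose | read-out basis = % inhibition relative to no-enzyme and uninhibited control wells | control set = no-enzyme and uninhibited controls | timing = 50 min at room temperature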
Each line names hits and unclear results; the compound was inactive in the other large screens; ! = not confirmed by another sample.

COc1ccc(S(=O)(=O)NCc2cccs2)cc1	STEP block 55, Scp-1 inhibitor 59
COC(=O)c1ccccc1NC(=O)C(=O)NCc1ccncc1	none
Cn1nnnc1SCC1=C(C(=O)O)N2C(=O)[C@@H](NC(=O)[C@H](O)c3ccccc3)[C@H]2SC1	DNMT1 block 88, Scp-1 inhibitor 90
CC[n+]1c(/C=C/c2c[nH]c3ccccc23)ccc2cc(C)ccc21	Scp-1 inhibitor 68 (no result: DNMT1 block, SUMO1-SIM PPI, STEP block, LMPTP block)
c1cncc(-c2nc3ccccc3s2)c1	SUMO1-SIM PPI 48
Cc1nnc2c(NCC(C)c3ccccc3)nc3ccccc3n12 (stereo not drawn)	SUMO1-SIM PPI 48
COc1cc(/C=N/NC(=O)c2ccc(O)cc2)ccc1OCC(=O)Nc1cccc([N+](=O)[O-])c1	SUMO1-SIM PPI 93
CCOP(=O)(c1ccc(N(C)C)cc1)C(O)c1cc(OC)c(OC)c(OC)c1 (stereo not drawn)	none
CCOc1ccc(NC(=O)CN2C(=O)/C(=C3\SC(=S)N(C4CCS(=O)(=O)C4)C3=O)c3ccccc32)cc1 (stereo not drawn)	none
Fc1ccc(Nc2nnc(-c3ccncc3)s2)cc1Cl	SUMO1-SIM PPI 43 (no result: HKDC1 inh, Scp-1 inhibitor)
COC(=O)[C@@]12C[C@@H](CC(=O)N3CCSCC3)C(=O)N(Cc3cccc4ccccc34)C1=CCC(C)(C)C2	none (no result: DNMT1 block, HKDC1 inh, STEP block, Scp-1 inhibitor)
CCNc1ccc2noc3c2c1C(=O)c1ccccc1-3	DNMT1 block 63
O=c1c2cc(F)ccc2sn1-c1ccc(F)cc1	Scp-1 inhibitor 80.8
Oc1ccc(N=C/C=C/c2cccc(Br)c2)cc1-c1nc2ccccc2s1	DNMT1 block 52
Cc1nnc(NC(=O)C2CC(=O)N(c3ccc4c(c3)OCCO4)C2)s1 (stereo not drawn)	none
Cn1c(N)c(C(=O)COC(=O)c2cc3ccccc3cc2O)c(=O)n(C)c1=O	SUMO1-SIM PPI 51
CCCCn1c(NC(=O)c2ccco2)c(S(=O)(=O)c2ccc(C)cc2)c2nc3ccccc3nc21	SUMO1-SIM PPI 41.6
COc1ccc(C(=O)NOCc2ccccc2)cc1	none
COc1ccc(-c2cc(=O)oc3c(C)c(OCC(=O)Nc4cccnc4)ccc23)cc1	SUMO1-SIM PPI 41
Cc1nc(S/C(=C/c2ccc(-c3ccc(Cl)cc3)o2)C(=O)O)n[nH]1	none
COc1ccc(/C=C(\NC(=O)c2ccccc2)C(=O)NC2CCS(=O)(=O)C2)cc1 (stereo not drawn)	none
Cc1cc(=O)[nH]c(N/N=C/c2cn(CCC#N)nc2-c2ccccc2)n1	none
CCCOc1ccc(C2C(C(=O)c3ccco3)=C(O)C(=O)N2CCCn2ccnc2)cc1OC (stereo not drawn)	none (no result: HKDC1 inh, Scp-1 inhibitor)
O=C1CN(c2ccc(Cl)cc2)C2(CCCCC2)S1	none
Cc1ccc(NC(=O)c2ccccc2NC(=O)c2cccs2)cc1	none
CCOC(=O)c1sc(NC(=O)c2ccc(OC)cc2)nc1C	SUMO1-SIM PPI 55
CCCc1cc(=O)n(-c2nc3ccccc3s2)[nH]1	none
Cc1cc(/C=C2\SC(=S)NC2=O)c(C)n1-c1ccccc1	none
Cc1cc(=O)oc2c1c(C)nn2-c1nn[nH]n1	Scp-1 inhibitor 68
O=C(CSc1c2c(nc3ccccc13)CCCC2)NCc1ccco1	none
COC(=O)c1ccc(NC(=O)Nc2ccc([N+](=O)[O-])cc2)cc1	LMPTP block 85
CCCCCCCCCCCCCCCC[n+]1cccc2ccccc21	SUMO1-SIM PPI 83, Scp-1 inhibitor 75
O=C(O)C1C2C=CC(C2)C1C(=O)N1CCc2ccccc21 (stereo not drawn)	none
O=C(NCCc1ccccc1F)C1CCC(=O)N(Cc2ccccc2F)C1 (stereo not drawn)	none
CCOc1ccc(C2C(C(=O)c3ccco3)=C(O)C(=O)N2CCCn2ccnc2)cc1OC (stereo not drawn)	SUMO1-SIM PPI 47
CN(C)S(=O)(=O)c1cccc(N=C2SCCN2Cc2ccccc2)c1	none
CC(C)C(=O)Nc1ccc(-c2nc3cccnc3o2)cc1	none
Cc1nc(S/C(=C/c2ccc(-c3cc(Cl)ccc3C)o2)C(=O)O)n[nH]1	SUMO1-SIM PPI 69
Cc1ccc(NC(=O)CCN2CCN(CCO)CC2)cc1Br	SUMO1-SIM PPI 52
CCSC1=N/C(=C\c2ccc(-c3ccccc3[N+](=O)[O-])o2)C(=O)S1	none
CCOc1ccccc1NC(=O)CCc1nnc2ccc(N3CCC(C)CC3)nn12	DNMT1 block 98
COc1ccc2c(c1O)Cc1ccccc1C2=O	SUMO1-SIM PPI 55
O=C(NC1CCN(S(=O)(=O)c2ccc(Cl)c(F)c2)CC1)c1cccnc1	none
COc1cccc(N(CC(=O)NC2CCCCC2)C(=O)CCCC(=O)Nc2ccccn2)c1	none
C=CCc1ccccc1OCC(=O)NNC(=S)NCc1ccccc1	none
Cc1nc(S/C(=C/c2ccc(-c3ccc(C(=O)O)cc3)o2)C(=O)O)n[nH]1	Scp-1 inhibitor 75
CCOC(=O)c1nn(C)c2[nH]c(=O)n(C)c(=O)c12	none
COc1ccc(O)c(C(=O)c2cc(SCC(=O)O)c3nc4sc5c(c4c(=O)n3c2)CCCC5)c1	SUMO1-SIM PPI 42
O=[N+]([O-])c1cccc(-c2nc3ccccc3s/c2=N/O)c1	none
N#Cc1c(N)nc2c(c1N)CC(COc1ccccc1)O2 (stereo not drawn)	none
Cc1nn(C)c2nc(-c3cccs3)cc(C(F)(F)F)c12	none
COCc1cc(C)nc2sc(C(=O)Nc3ccccc3OC)c(N)c12	none
Cc1ccsc1-c1nc(C(N)=O)c2[nH]c(=O)n(-c3ccc(Cl)cc3)c2n1	DNMT1 block 55.4
CCCCCCCCCCCCCCCC[n+]1cccc(C(=O)N(CC)CC)c1	SUMO1-SIM PPI 38!
Nc1ccc2c(c1Cl)C(=O)c1ccc(N)c(Cl)c1C2=O	DNMT1 block 81, SUMO1-SIM PPI 109, STEP block 99, Scp-1 inhibitor 90, LMPTP block 82
